Series [1] relates to Escherichia coli. The experiment in a line: Antibacterial activity against Escherichia coli ATCC 25922. It counts as functional.
The subject of series [2] is Staphylococcus aureus. The experiment in a line: Antibacterial activity against methicillin-resistant Staphylococcus aureus ATCC 33591. It is filed as functional.
In series [3] the test system is Staphylococcus aureus. Nature of the series: Antibacterial activity against Staphylococcus aureus ATCC 25923. It counts as functional.
The nature of series [4]: Stability of the compound in 0.1 M NH4HCO3 buffer at pH 8.2 assessed as half life in presence of chymotrypsin. Conditions: for half-life: chymotrypsin in NH4HCO3 buffer; for t1/2: isolated protein. It counts as physicochemical. In a few lines:
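Peptide 1 mg/mL stock; chymotrypsin 1 mg per 50 mL buffer; both diluted tenfold into 0.1 M NH4HCO3 pH 8.2 and incubated at 37 °C. Aliquots quenched with water/acetonitrile 60/40 containing 0.5% TFA and run on RP-HPLC. Half-life calculated from 214 nm peak areas over the first 5 h. Under 10% degradation at 24 h counted as stable. Enzyme-free samples at 0 and 24 h served as controls.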

A short description of series [5]: Toxicity in human RBC assessed as hemolysis at 1 mM after 30 mins relative to control. It counts as cell-based, Erythrocyte. Conditions: red blood cells (RBC), read-out: Activity. A digest of the protocol: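 Fresh heparinized human erythrocytes, washed in normal saline. Peptides at 25–1000 μg/mL with 1% v/v final erythrocytes, 30 min at 37 °C with agitation. Supernatant OD read at 405 nm. Saline served as 0% and 1% Triton X as 100% hemolysis; percent lysis taken relative to their difference.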

Series [6] is described as follows: Binding affinity to chymotrypsin by isothermal titration […]. In a few lines:
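Isothermal titration calorimetry at 25 °C in 0.1 M NH4HCO3 pH 8.2. Peptide (2.1 mM in syringe) injected in 20 aliquots of 5 μL into stirred (150 rpm) chymotrypsin (0.1 mM), 400 s between injections. First injection point discarded. KD fitted from heats of interaction.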

Consider 15 compounds from ChEMBL document CHEMBL1212827, “Unnatural amino acid side chains as S1, S1', and S2' probes yield cationic antimicrobial peptides with stability toward chymotryptic degradation” (J Med Chem, 2010).

Values after ≈ are worked out from the molar mass of the structure shown. Non-standard residues stand in square brackets, D forms with d. Residues, ends and D or L forms follow the SMILES beside them. *: point of attachment. Phe(4-guanidino) = N=C(N)Nc1ccc(C[C@H](N)C(=O)O)cc1; Bip = N[C@@H](Cc1ccc(-c2ccccc2)cc1)C(=O)O; Dip = N[C@H](C(=O)O)C(c1ccccc1)c1ccccc1; Phe(4-NH2) = Nc1ccc(C[C@H](N)C(=O)O)cc1; hArg = N=C(N)NCCCC[C@H](N)C(=O)O; Agp = N=C(N)NC[C@H](N)C(=O)O; NHPhenethyl = c1ccc(CCN*)cc1; Orn = NCCC[C@H](N)C(=O)O; NHBn = c1ccc(CN*)cc1

Usually MIC stands for the least concentration at which growth counts as inhibited. The half-life is how long it takes for the measured level to halve. In series [1], `N=C(N)NCCC[C@H](NC(=O)[C@@H](N)CCCNC(=N)N)C(=O)N[C@@H](Cc1c[nH]c2ccccc12)C(=O)NCc1ccccc1` (H-Arg-Arg-Trp-NHBn) gave an Activity above 200 µM. Also, the figures for the MIC in series [2] and in series [3] were 26 µM (≈ 15.7 µg/mL) and 79 µM (≈ 47.9 µg/mL), respectively. The half-life in series [4] was 7 h.

For `N=C(N)NCCC[C@H](NC(=O)[C@H](Cc1ccccc1)NC(=O)[C@@H](N)CCCNC(=N)N)C(=O)NCc1ccccc1` (H-Arg-Phe-Arg-NHBn), the Activity in series [1] was above 200 µM. Moreover, the values for the minimal inhibitory concentration (MIC) in series [2] and in series [3] were 83 µM (≈ 47 µg/mL) and 165 µM (≈ 93.5 µg/mL), respectively. Besides, the half-life in series [4] was 3 h.

On to `NC(=O)[C@H](CCCN=C(N)N)NC(=O)[C@H](Cc1c[nH]c2ccccc12)NC(=O)[C@@H](N)CCCN=C(N)N` (H-Arg-Trp-Arg-NH2), for which the Activity in series [1] is above 200 µM. Also, the MIC in series [2] and in series [3] was above 200 µM throughout. Also, the half-life in series [4] is 5 h. The hemolysis at 0.5 h, 1000 µM in series [5] is above 134%.

As to `N=C(N)NCCC[C@H](NC(=O)[C@H](Cc1c[nH]c2ccccc12)NC(=O)[C@@H](N)CCCNC(=N)N)C(=O)NCc1ccccc1` (H-Arg-Trp-Arg-NHBn), the Activity in series [1] is above 200 µM. Further, the figures for the minimum inhibitory concentration (MIC) in series [2] and in series [3] were 132 µM (≈ 80 µg/mL) and 79 µM (≈ 47.9 µg/mL), respectively. Further, in series [4], the half-life is 2 h. Further, the hemolysis at 0.5 h, 1000 µM in series [5] was above 5%.

For the compound `N=C(N)NCCC[C@H](NC(=O)[C@H](Cc1c[nH]c2ccccc12)NC(=O)[C@@H](N)CCCNC(=N)N)C(=O)NCCc1ccccc1` (H-Arg-Trp-Arg-NHPhenethyl), the Activity in series [1] was above 200 µM. Besides, the MIC was 26 µM (≈ 16.1 µg/mL) in series [2] and 52 µM (≈ 32.2 µg/mL) in series [3]. For the same compound, the half-life in series [4] is 0.5 h.

Consider `N=C(N)NCCC[C@H](N)C(=O)N[C@@H](Cc1c[nH]c2ccccc12)C(=O)N[C@@H](CCCCN)C(=O)NCc1ccccc1` (H-Arg-Trp-Lys-NHBn), for which, in series [1], the Activity was above 200 µM. In addition, the minimal inhibitory concentration (MIC) in series [2] is 54 µM (≈ 31.2 µg/mL); in series [3], 163 µM (≈ 94.2 µg/mL). The half-life in series [4] is 4 h.

The Kd is the constant that tells how readily two partners part at equilibrium. Low values mean a tighter complex, high ones a looser complex. As to `N=C(N)NCCC[C@H](N)C(=O)N[C@@H](Cc1c[nH]c2ccccc12)C(=O)N[C@@H](CNC(=N)N)C(=O)NCc1ccccc1` (H-Arg-Trp-[Agp]-NHBn), the Activity in series [1] was above 200 µM. In addition, the results for the minimum inhibitory concentration (MIC) in series [2] and in series [3] were 16 µM (≈ 9.24 µg/mL) and 54 µM (≈ 31.2 µg/mL), respectively. Besides, the Kd in series [6] came to 61.1 µM. Further, the t1/2 entry in series [4] is listed as “Stable”. In addition, the hemolysis at 0.5 h, 1000 µM in series [5] is above 2%.

For `N=C(N)NCCC[C@H](N)C(=O)N[C@@H](Cc1c[nH]c2ccccc12)C(=O)N[C@@H](CCCN)C(=O)NCc1ccccc1` (H-Arg-Trp-[Orn]-NHBn), in series [1], the Activity was above 200 µM. For the same compound, the MIC in series [2] amounted to 55 µM (≈ 31 µg/mL); in series [3], 110 µM (≈ 62 µg/mL). In addition, the half-life in series [4] was 20 h. Further, the hemolysis at 0.5 h, 1000 µM in series [5] is above 1%.

In series [1], `N=C(N)NCCC[C@H](N)C(=O)N[C@@H](Cc1c[nH]c2ccccc12)C(=O)N[C@@H](Cc1ccc(N)cc1)C(=O)NCc1ccccc1` (H-Arg-Trp-[Phe(4-NH2)]-NHBn) came in with an Activity above 200 µM. Moreover, the MIC was found to be 79 µM (≈ 48.3 µg/mL) in series [2] and 157 µM (≈ 96 µg/mL) in series [3]. Further, the t1/2 result in series [4] is “Stable”. Further, in series [5], the hemolysis at 0.5 h, 1000 µM was above 5%.

In series [1], `N=C(N)NCCC[C@H](N)C(=O)N[C@@H](Cc1c[nH]c2ccccc12)C(=O)N[C@@H](Cc1ccc(NC(=N)N)cc1)C(=O)NCc1ccccc1` (H-Arg-Trp-[Phe(4-guanidino)]-NHBn) gave an Activity above 200 µM. In addition, the results for the MIC in series [2] and in series [3] were 10 µM (≈ 6.54 µg/mL) and 50 µM (≈ 32.7 µg/mL), respectively. Moreover, the half-life in series [4] was 4 h.

The compound `N=C(N)NCCCC[C@H](NC(=O)[C@H](Cc1c[nH]c2ccccc12)NC(=O)[C@@H](N)CCCNC(=N)N)C(=O)NCc1ccccc1` (H-Arg-Trp-[hArg]-NHBn) displayed an Activity in series [1] above 200 µM. The MIC in series [2] amounted to 52 µM (≈ 32.2 µg/mL); in series [3], 78 µM (≈ 48.3 µg/mL). In addition, the half-life in series [4] is 1 h.

Consider `N=C(N)NCCC[C@H](NC(=O)[C@H](Cc1ccc(-c2ccccc2)cc1)NC(=O)[C@@H](N)CCCNC(=N)N)C(=O)NCc1ccccc1` (H-Arg-[Bip]-Arg-NHBn), for which the Activity in series [1] was above 200 µM. In addition, the MIC is 15 µM (≈ 9.64 µg/mL) in series [2] and 10 µM (≈ 6.43 µg/mL) in series [3]. Also, the Kd in series [6] turned out to be 18.4 µM. In addition, in series [4], the t1/2 entry was “Stable”. The hemolysis at 0.5 h, 1000 µM in series [5] is above 5%.

For `N=C(N)NCCC[C@H](NC(=O)[C@@H](NC(=O)[C@@H](N)CCCNC(=N)N)C(c1ccccc1)c1ccccc1)C(=O)NCc1ccccc1` (H-Arg-[Dip]-Arg-NHBn), in series [1], the Activity is above 200 µM. Also, the figures for the MIC in series [2] and in series [3] were 10 µM (≈ 6.43 µg/mL) and 25 µM (≈ 16.1 µg/mL), respectively. Besides, the t1/2 result in series [4] is “Stable”. In addition, the hemolysis at 0.5 h, 1000 µM in series [5] is above 10%.

For `N=C(N)NCCC[C@H](N)C(=O)N[C@@H](Cc1ccc(N)cc1)C(=O)N[C@@H](Cc1c[nH]c2ccccc12)C(=O)NCc1ccccc1` (H-Arg-[Phe(4-NH2)]-Trp-NHBn), the Activity in series [1] was above 200 µM. The MIC in series [2] worked out at 79 µM (≈ 48.3 µg/mL); in series [3], 157 µM (≈ 96 µg/mL). In addition, the half-life in series [4] was 17 h.

The compound `N=C(N)NCCC[C@H](N)C(=O)N[C@@H](Cc1ccc(NC(=N)N)cc1)C(=O)N[C@@H](Cc1c[nH]c2ccccc12)C(=O)NCc1ccccc1` (H-Arg-[Phe(4-guanidino)]-Trp-NHBn) came in with an Activity in series [1] above 200 µM. For the same compound, the MIC in series [2] was 15 µM (≈ 9.81 µg/mL); in series [3], 50 µM (≈ 32.7 µg/mL). For the same compound, the t1/2 entry in series [4] was “Stable”. In addition, the hemolysis at 0.5 h, 1000 µM in series [5] was above 2%.
